Laboratory results from ChEMBL document CHEMBL1145471, “Small molecule regulators of autophagy identified by an image-based high-throughput screen” (Proc Natl Acad Sci U S A, 2007).
Active and inactive are the calls of the source. No cut-off for these calls is given here.

What was measured:
H4 [1] = assay: Effect on FYVE-RFP+ vesicle intensity per cell in human H4 cells after 4 hrs relative to control; assay type: functional; design: concentration or dose not given beside the values
Outline: (§1)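 H4 cells stably expressing FYVE-RFP (H4-FYVE), grown in DMEM with 10% FBS, penicillin/streptomycin and 2 mM L-glutamine at 37°C, 5% CO2, seeded in 96-well plates and exposed to compound. Fixed in 4% paraformaldehyde, nuclei stained with 3 μg/ml DAPI, FYVE-RFP+ vesicles quantified by high-throughput fluorescence microscopy against DMSO control. Triplicate wells, mean ± SD.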

H4 [2] = assay: Increase in light chain 3-GFP+ autophagosome vesicle intensity per cell in human H4 cells at 7.2 uM after 24 hrs by high throughput fluorescence microscopy relative to control; assay type: functional
Outline: (§2)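 H4 cells stably expressing LC3-GFP were grown in DMEM with 10% FBS and 2 mM L-glutamine at 37°C, 5% CO2. They were exposed to each compound for 24 h, with DMSO as negative and rapamycin as positive control. Cells were then fixed in 4% paraformaldehyde and stained with 3 μg/ml DAPI. High-throughput fluorescence imaging scored LC3-GFP spot number, size and intensity, expressed relative to DMSO. Mean ± SD of triplicates; experiments repeated three times.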

H4 [3] = assay: Increase in long-lived protein degradation in human H4 cells after 2 hrs relative to control; assay type: functional; design: concentration or dose not given beside the values
H4 [4] = assay: Increase in light chain 3-GFP+ autophagosome vesicle number per cell in human H4 cells at 7.2 uM after 24 hrs by high throughput fluorescence microscopy relative to control; assay type: functional; outline: as §2
H4 [5] = assay: Increase in long-lived protein degradation in human H4 cells after 1 hr relative to control; assay type: functional; design: concentration or dose not given beside the values
H4 [6] = assay: Effect on FYVE-RFP+ vesicle intensity per cell in human H4 cells after 2 hrs relative to control; assay type: functional; design: concentration or dose not given beside the values; outline: as §1
H4 [7] = assay: Increase in light chain 3-GFP+ autophagosome vesicle area per cell in human H4 cells at 7.2 uM after 24 hrs by high throughput fluorescence microscopy relative to control; assay type: functional
Outline: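 H4 cells stably expressing LC3-GFP, seeded in 96-well plates and exposed to compound for 24 h; screening concentrations were 3–12 μM, with rapamycin 0.22 μM and bafilomycin A1 0.40 μM. Cells fixed in 4% paraformaldehyde and stained with 3 μg/ml DAPI. Number, size and intensity of LC3-GFP spots measured by high-throughput fluorescence microscopy and expressed as percent of DMSO-treated wells. Rapamycin was the positive control. Triplicate wells, mean ± SD; experiments repeated three times.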

H4 [8] = assay: Increase in long-lived protein degradation in human H4 cells after 24 hrs relative to control; assay type: functional; design: concentration or dose not given beside the values
H4 [9] = assay: Increase in long-lived protein degradation in human H4 cells after 4 hrs relative to control; assay type: functional; design: concentration or dose not given beside the values
H4 [10] = assay: Induction of light chain 3-GFP level in human H4 cells at 7.2 uM after 24 hrs by high throughput fluorescence microscopy relative to control; assay type: functional
Outline: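 H4 cells stably expressing LC3-GFP, grown in DMEM with 10% FBS, penicillin/streptomycin and 2 mM L-glutamine at 37°C, 5% CO2. Cells were seeded in 96-well plates and exposed to library compounds at 3–12 μM for 24 h, then fixed in 4% paraformaldehyde and stained with 3 μg/ml DAPI. LC3-GFP spot number, size and intensity were measured by high-throughput fluorescence microscopy and expressed relative to DMSO. Triplicates, mean ± SD.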

H4 [11] = assay: Effect on FYVE-RFP+ vesicle intensity per cell in human H4 cells after 8 hrs relative to control; assay type: functional; design: concentration or dose not given beside the values; outline: as §1
H4 [12] = assay: Induction of light chain 3-GFP level in human H4 cells at 3.3 uM after 24 hrs by high throughput fluorescence microscopy relative to control; assay type: functional
Outline: (§3)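 H4 cells stably expressing LC3-GFP, kept in DMEM/10% FBS at 37°C, 5% CO2, were seeded in 96-well plates and exposed to compound for 24 h. Cells were then fixed in 4% paraformaldehyde and stained with 3 μg/ml DAPI. Automated fluorescence microscopy scored the number, size and intensity of LC3-GFP spots. Values are percent of DMSO wells, in triplicate, mean ± SD. Rapamycin served as positive control.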

H4 [13] = assay: Decrease in FYVE-RFP+ vesicle intensity per cell in human H4 cells after 2 hrs relative to control; assay type: functional; design: concentration or dose not given beside the values; outline: as §1
H4 [14] = assay: Increase in light chain 3-GFP+ autophagosome vesicle intensity per cell in human H4 cells at 3.3 uM after 24 hrs by high throughput fluorescence microscopy relative to control; assay type: functional
Outline: (§4)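 H4 cells stably expressing LC3-GFP, seeded in 96-well plates and exposed to compound for 24 h; fixed in 4% paraformaldehyde, nuclei stained with 3 μg/ml DAPI. Automated fluorescence microscopy scored number, size and intensity of LC3-GFP spots; values expressed relative to DMSO-treated wells, rapamycin positive control. Triplicate wells, mean ± SD; experiments repeated three times.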

H4 [15] = assay: Decrease in FYVE-RFP+ vesicle intensity per cell in human H4 cells after 8 hrs relative to control; assay type: functional; design: concentration or dose not given beside the values; outline: as §1
H4 [16] = assay: Increase in light chain 3-GFP+ autophagosome vesicle area per cell in human H4 cells at 3.3 uM after 24 hrs by high throughput fluorescence microscopy relative to control; assay type: functional; outline: as §4
H4 [17] = assay: Decrease in FYVE-RFP+ vesicle intensity per cell in human H4 cells after 4 hrs relative to control; assay type: functional; design: concentration or dose not given beside the values; outline: as §1
H4 [18] = assay: Increase in light chain 3-GFP+ autophagosome vesicle number per cell in human H4 cells at 3.3 uM after 24 hrs by high throughput fluorescence microscopy relative to control; assay type: functional; outline: as §4
H4 [19] = assay: Increase in light chain 3-GFP+ autophagosome vesicle intensity per cell in human H4 cells at 5.3 uM after 24 hrs by high throughput fluorescence microscopy relative to control; assay type: functional; outline: as §4
H4 [20] = assay: Increase in FYVE-RFP+ vesicle intensity per cell in human H4 cells after 4 hrs relative to control; assay type: functional; design: concentration or dose not given beside the values; outline: as §1
[21] = target: Serine/threonine-protein kinase mTOR (Homo sapiens, UniProt P42345); assay: Effect on mTOR phosphorylation in human H4 cells at 5.3 uM after 4 hrs; assay type: cell-based
Outline: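 H4 cells exposed to compound for 4 h. Lysates analysed by Western blot with anti-phospho and anti-total mTOR antibodies, with actin as loading control. Rapamycin served as reference.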

H4 [22] = assay: Increase in ratio of light chain 3 subunit 2 to light chain 3 subunit 1 in human H4 cells at 5.3 uM after 4 hrs by Western blot; assay type: functional, cell-based
Outline: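 H4 cells were treated with each compound for 4 h, then lysed. Lysates were immunoblotted with anti-LC3 antibody, with actin as loading control. LC3II and LC3I bands were compared as an LC3II/LC3I ratio.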

H4 [23] = assay: Increase in light chain 3-GFP+ autophagosome vesicle area per cell in human H4 cells at 5.3 uM after 24 hrs by high throughput fluorescence microscopy relative to control; assay type: functional; outline: as §4
H4 [24] = assay: Increase in FYVE-RFP+ vesicle intensity per cell in human H4 cells after 2 hrs relative to control; assay type: functional; design: concentration or dose not given beside the values; outline: as §1
H4 [25] = assay: Reduction of poly(Q) level in human H4 cells expressing EGFP-Q79-HA after 24 hrs; assay type: functional, cell-based
Outline: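 H4 cells were transiently transfected with an EGFP-Q79-HA expression vector. The medium was replaced 6 h after transfection and compounds were added. Poly(Q) was detected with anti-HA antibody.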

H4 [26] = assay: Induction of light chain 3-GFP level in human H4 cells at 5.3 uM after 24 hrs by high throughput fluorescence microscopy relative to control; assay type: functional; outline: as §3
H4 [27] = assay: Increase in light chain 3-GFP+ autophagosome vesicle number per cell in human H4 cells at 5.3 uM after 24 hrs by high throughput fluorescence microscopy relative to control; assay type: functional; outline: as §3
H4 [28] = assay: Increase in FYVE-RFP+ vesicle intensity per cell in human H4 cells after 8 hrs relative to control; assay type: functional; design: concentration or dose not given beside the values; outline: as §1

Q: Which Activity (H4 [1]) does the source give for COC(=O)c1c(C)[nH]c(C)c1C(=O)c1ccccc1Cc1ccccc1 here?
A: The Activity was 78.17%.

Q: And the Activity (H4 [2])?
A: Its Activity is 200.83%.

Q: What about the Activity (H4 [3]) of the same compound?
A: The Activity was 111.04%.

Q: And the Activity (H4 [4])?
A: Its Activity is 161.73%.

Q: And the Activity (H4 [5])?
A: The Activity was 101.34%.

Q: And the Activity (H4 [6])?
A: The Activity was 99.43%.

Q: What about the Activity (H4 [7]) of the same compound?
A: The Activity was 18010%.

Q: What about the Activity (H4 [8]) of the same compound?
A: Its Activity is 90.97%.

Q: And the Activity (H4 [9])?
A: Its Activity is 97.03%.

Q: And the Activity (H4 [10])?
A: Its Activity is 132.45%.

Q: And the Activity (H4 [11])?
A: The Activity was 87.62%.

Q: What does the source list for COc1cc2c3cc1Oc1c(OC)c(OC)cc4c1[C@@H](Cc1ccc(OC(=O)c5ccc([N+](=O)[O-])cc5)c(c1)Oc1ccc(cc1)C[C@@H]3N(C)CC2)N(C)CC4 [E6 BERBAMINE]?
A: Activity (H4 [12]): 131.16%; Activity (H4 [13]): 59.73%; Activity (H4 [3]): 91.62%; Activity (H4 [14]): 2447.47%; Activity (H4 [5]): 100.96%; Activity (H4 [15]): 58.69%; Activity (H4 [8]): 93.45%; Activity (H4 [16]): 693.82%; Activity (H4 [17]): 54.54%; Activity (H4 [18]): 389.35%; Activity (H4 [9]): 96.53%

Q: How did the Activity (H4 [19]) turn out when O=C1NCN(c2ccccc2)C12CCN(CCCC(c1ccc(F)cc1)c1ccc(F)cc1)CC2 [FLUSPIRILENE] was run?
A: Its Activity is 1593.16%.

Q: And the Activity (H4 [20])?
A: Its Activity is 142.15%.

Q: What about the Activity (H4 [3]) of the same compound?
A: The Activity was 143.17%.

Q: What about the Activity [21] of the same compound?
A: The Activity was “inactive”.

Q: What about the Activity (H4 [22]) of the same compound?
A: The Activity was “Active”.

Q: What about the Activity (H4 [5]) of the same compound?
A: The Activity was 93.82%.

Q: What about the Activity (H4 [23]) of the same compound?
A: Its Activity is 532.51%.

Q: And the Activity (H4 [8])?
A: Its Activity is 145.5%.

Q: And the Activity (H4 [24])?
A: The Activity was 224.98%.

Q: And the Activity (H4 [25])?
A: Its Activity is “Dose-dependent effect”.

Q: What about the Activity (H4 [26]) of the same compound?
A: Its Activity is 143.3%.

Q: What about the Activity (H4 [27]) of the same compound?
A: The Activity was 309.6%.

Q: What about the Activity (H4 [9]) of the same compound?
A: Its Activity is 144.79%.

Q: And the Activity (H4 [28])?
A: The Activity was 108.53%.
